Compound activity deposited in PubChem BioAssay by several laboratories.
A selection: hits, their analogues and other compounds. The true share with any hit is near 2.2%.
Ba/F3 V617F tox = reduce viability of Ba/F3 cells dependent on JAK2V617F. Ba/F3 EpoR-JAK2V617F viability, ATP luminescence. inhibition, % at 5.6 µM. 1.1% of 220,000 active;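 active = inhibition above the campaign mean plus 3 SD over all tested compounds, cut at about 24% in these data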;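 also: cytokine-independent growth of Ba/F3 cells driven by EpoR plus mutant JAK2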
APP transl inh = APP translation inhibition; SH-SY5Y APP 5'UTR-luciferase reporter, luminescence; inhibition, % at 2 µM; 0.82% of 190,000 active; AID 1285;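 active = inhibition above a set limit, derived from the sample mean plus 3 SD, cut at about 45% in these data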
b-catenin transl = alters nuclear translocation of beta-catenin in HeLa cells; immunofluorescence imaging; nuclear translocation activity, % at 5 µM; 0.3% of 190,000 active; AID 1665;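 active = nuclear translocation activity above 50% at 5 µM, with a well cell count of 50 or more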;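 also: per-cell ratio of nuclear to cytoplasmic median beta-catenin stain intensity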
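Technique: fluorescence imaging of beta-catenin antibody stain plus DAPI / Material: human HeLa cell line / Incubation: compound treatment 24 h, 37°C, 5% CO2 / Read-out basis: % activation of per-cell nuclear versus cytoplasmic median beta-catenin signal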
MT stabilizer = stabilizes microtubules in HeLa cells; % tubulin-high responders, % at 10 µM; 0.83% of 200,000 active; HeLa tubulin immunostaining HCS, 24 h; share of cells brighter than vehicle mean+2SD;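 active = plate Z-score above 3 for both tubulin-high and condensed-nucleus cell shares, with cell loss under 80%, at 10 µM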;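 also: anti alpha tubulin signal scored within the nucleus-defined area of each cell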
IEC-6 tox = IEC-6 cytotoxicity, counter-screen for KLF5 inhibitors | luminescence viability | inhibition, % at 5 µM | 0.78% of 290,000 active | AID 1825; in the data active = inhibition above about 22%
BaF3 tox = reduces parental Ba/F3 cell viability, JAK2V617F counter-screen. CellTiter-Glo ATP luminescence. inhibition, % at 5.6 µM. 1.1% of 220,000 active. AID 1486;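 active = inhibition above a per-campaign cutoff, the mean inhibition of all tested compounds plus 3 SD, cut at about 27% in these data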
A number is an active result; . = inactive; / = no result shown.

SMILES	Ba/F3 V617F tox	APP transl inh	b-catenin transl	MT stabilizer	IEC-6 tox	BaF3 tox
CCc1ccc(/C=C/c2c[nH]c3ccccc23)[n+](CC)c1	94	.	.	.	.	79
O=C(/C=C/c1ccco1)Nc1ccc(-c2nc3ccccc3[nH]2)cc1	.	86	.	.	.	.
Cc1onc(-c2c(Cl)cccc2Cl)c1C(=O)N1CCN(c2ccccc2)CC1	.	.	.	21	.	.
COc1cccc(N/C(N)=N/c2nc(CSc3ccccn3)cc(=O)[nH]2)c1	.	89	.	.	.	.
COc1ccc(CNC(=O)c2cc(=O)c3cc(C)cc(C)c3o2)cc1	/	/	/	/	.	/
O=C1CSC(c2nn(-c3ccccc3)cc2-c2cc3ccccc3oc2=O)N1Cc1ccco1 (centres undefined)	.	.	.	.	.	.
CC1Cc2ccccc2N1C(=O)CCS(=O)(=O)c1ccc2c(c1)NC(=O)CS2 (centres undefined)	/	/	/	/	.	/
O=C(Nc1cccc(-c2nn[nH]n2)c1)c1csc2c1CCCC2	/	/	/	/	.	/
NC(=O)COC(=O)c1ccccc1Nc1ccc(SC(F)F)cc1	.	.	.	.	.	.
Cc1cc(C)c2nc(Cl)c(C3NC(=O)c4ccccc4N3)cc2c1 (centres undefined)	.	.	.	.	.	.
CCc1ccccc1NC(=O)C1CCCN(S(=O)(=O)c2ccc3c(c2)CC(C)N3C(C)=O)C1 (centres undefined)	/	/	/	/	.	/
O=C(NC(=S)Nc1cccc(Cl)c1N1CCCCC1)c1ccc2c(c1)OCCO2	.	.	86	29	.	.
COCCCNc1c2c3c(cccc3[nH]c1=O)C(=O)c1ccccc1-2	.	.	/	15	.	.
Cc1ccc(-c2csc(=Nc3cccnc3)n2CCCN2CCCC2=O)cc1C	64	.	.	.	.	54
CC(Oc1ccc2ccc(=O)oc2c1)C(=O)NC1CC(C)(C)NC(C)(C)C1 (centres undefined)	/	/	/	/	.	/
COc1ccc(N2CCN(S(=O)(=O)c3c(C)nc4sccn4c3=O)CC2)cc1	/	/	/	/	.	/
O=C(N1CCCCC1)N1CCN(C(c2ccccc2)c2ccccc2)CC1	.	/	.	.	.	.
Cc1ccccc1NC1=NC(C)(C)N=C(N)N1	.	.	.	.	.	.
CN(C)C(CNC(C(=O)Nc1ccc(F)cc1)c1ccccc1)c1ccccc1 (centres undefined)	/	/	/	/	.	/
Cc1ccc(N=C2NC(=O)/C(=C\c3ccc(C)s3)S2)cc1	.	.	.	6.3	.	.
COc1ccccc1NC(=O)C1CCN(C(=O)c2ccco2)CC1	/	/	/	/	.	/
COc1ccc(CCNCc2cc(C)n(-c3ccc(OC)cc3)c2C)cc1	/	/	/	/	.	/
OCCN(CCO)CC(O)COc1ccc(C23CC4CC(CC(C4)C2)C3)cc1 (centres undefined)	.	53	.	.	.	.
COc1cccc2sc(Nc3nc(-c4ccncc4)cs3)nc12	85.4	93.7	54.7	22.5	53.7	82.5
Cc1ccc(C)c2nc(Cl)c(C3NC(=O)c4ccccc4N3)cc12 (centres undefined)	.	.	.	16	.	.
SMILES	Ba/F3 V617F tox	APP transl inh	b-catenin transl	MT stabilizer	IEC-6 tox	BaF3 tox
CC(=O)c1ccc(N2CCN(C(=S)Nc3cccc(F)c3)CC2)cc1	41	.	.	.	.	30
CC(=O)c1ccc(N=C2NC(=O)C(CO)(CO)S2)cc1	/	/	/	/	.	/
O=C(/C=C/c1c(Cl)cccc1Cl)N1CCN(c2ncccn2)CC1	.	.	.	.	.	.
CC(C)(C)c1ccc(-c2cc(N)n[nH]2)cc1	.	61	/	.	.	.
O=C(Nc1c[nH]c(=O)[nH]c1=O)c1ccccc1Cl	/	/	/	/	.	/
COc1ccc(C2=NN(C(=O)CSc3nc4ccccc4s3)C(c3ccc(OC)cc3)C2)cc1 (centres undefined)	.	.	.	.	.	.
COc1cccc(OC)c1C(=O)NCCOc1cc(C)cc(C)c1	/	/	/	/	.	/
COc1ccc(C(=O)/C=C/C(=O)N(CC(=O)NC2CCCCC2)Cc2cccs2)c(O)c1	.	77	.	.	.	.
Cc1ccc(C2c3c(-c4ccccc4O)n[nH]c3C(=O)N2Cc2ccncc2)cc1 (centres undefined)	.	.	.	27	.	.
COc1cc(/C=N/NC(=O)c2ccc(COc3cc(C)ccc3C(C)C)cc2)cc(OC)c1O	.	.	.	.	.	.
CCC(=O)N(C1=C(NC)C(=O)c2ccccc2C1=O)C(C)C	100.5	.	.	.	.	102.0
Cc1cccc(C)c1NC(=O)CSc1nc(-c2ccco2)cc(C(F)(F)F)n1	.	.	.	41.0	.	.
O=C(N/N=C/c1sc2ccccc2c1O)c1ccccc1	.	53	/	.	.	.
O=C(C1=C(O)C(=O)N(CC2CCCO2)C1c1ccc(Cl)cc1Cl)c1ccco1 (centres undefined)	/	/	/	/	.	/
Cc1cc(NC(=O)Nc2cccc([N+](=O)[O-])c2)no1	.	.	.	.	.	90
O=[N+]([O-])c1cc(CN2CCN(c3cccc(C(F)(F)F)c3)CC2)c2cccnc2c1O	.	65	.	.	.	.
CCOc1ccc(OCCSc2nc3ccccc3[nH]2)cc1	.	.	.	.	.	.
Cc1c(C(=O)N2CCc3ccccc3C2)oc2ccccc12	/	/	/	/	.	/
O=C(COc1cccc2ccccc12)N/N=C/c1ccccc1OCc1ccc(C(=O)O)cc1	.	.	.	.	.	.
CCN(CC)S(=O)(=O)c1ccc(Cl)c(NC(=O)COC(=O)c2ccc(O)cc2)c1	.	.	.	.	.	.
CCn1c2ccccc2c2cc(/C=N/NC(=O)c3ccccc3)ccc21	.	.	.	20.5	.	.
CCn1c(=O)c(=O)[nH]c2cc(C(=O)NC3CCCc4ccccc43)ccc21 (centres undefined)	.	.	.	29	.	.
Oc1ccc(O)c(Cc2nc3ccccc3s2)c1	.	.	.	13.2	.	.
Cc1ccc(Cc2c(C)nc3nc(SCC(=O)NCc4ccco4)nn3c2C)cc1	.	.	155.9	22.0	.	.
Cc1ccc(Nc2nc(C)cc(C)c2C(N)=O)c(C)c1	/	/	/	/	.	/
SMILES	Ba/F3 V617F tox	APP transl inh	b-catenin transl	MT stabilizer	IEC-6 tox	BaF3 tox
CCOC(=O)N1CCc2c(sc3c2C(=O)NC(c2ccccc2)N3)C1 (centres undefined)	.	.	134	22	.	.
O=C1NC(=S)S/C1=C/c1ccc(N2CCOCC2)o1	.	.	.	.	.	.
O=S1(=O)N=C(N2CCN(Cc3ccc4c(c3)OCO4)CC2)c2ccccc21	.	.	/	.	.	.
Cc1noc(C)c1CSc1nc2[nH]ncc2c(=O)n1-c1ccccc1	70	94	.	25	82	73
CC(=O)c1cccc(NC(=S)NC2CCCCCCC2)c1	/	/	/	/	.	/
O=S1(=O)C=C(Sc2nc3ccccc3s2)c2ccccc21	101	96	.	.	72	105
